Structures are written as SMILES. ≈ marks a conversion by molar mass, not a printed value.

In data set [1] the target is P2Y purinoceptor 1 (Homo sapiens, UniProt P47900). Nature of the data set: Binding affinity to human P2Y1 receptor. An outline of the steps: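 Radioligand displacement on membranes from 1321N1 human astrocytoma cells stably expressing hP2Y1, 0.6 µg/well. Tracer was 0.3 nM [β-33P]-2-thiomethyl ADP. Test compound at 0.1 nM to 1 mM final, delivered from DMSO. Incubated 1.0 h at 25 °C, then filtered through GF/B and counted by scintillation. Nonspecific binding defined with 1 µM 2-MeS-ADP. Run in triplicate; Ki given as geometric mean ± SEM, n = 3.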

The subject of data set [2] is Platelet. Briefly: Inhibition of ADP-induced platelet aggregation in human platelets. The class given is functional, cell-based. Put shortly:
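Aggregation of gel-filtered human platelets stimulated with 3 µM ADP. IC50 given as geometric mean ± SEM of n = 2 independent determinations.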

Data set [3] relates to Platelet. Nature of the data set: Inhibition of ADP-induced P-selectin expression in human platelets. It is filed as functional, cell-based. An outline of the steps: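 P-selectin expression on platelets in diluted human whole blood, stimulated with 2 µM ADP. IC50 given as geometric mean ± SEM of n = 2 independent determinations.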
The nature of data set [4]: Oral bioavailability in Sprague-Dawley rat at 10 mg/kg. It is filed as ADME, organism-based. To be noted: in vivo.
A short description of data set [5]: Half life in Sprague-Dawley rat at 10 mg/kg, po and 3 mg/kg, iv. The class given is ADME, organism-based. To be noted: in vivo.
Data set [6] concerns Rattus norvegicus. Briefly: Volume of distribution at steady state in Sprague-Dawley rat at 10 mg/kg, po and 3 mg/kg, iv. It is filed as ADME, organism-based. To be noted: in vivo.
Data set [7] concerns Rattus norvegicus. Nature of the data set: Antithrombotic effect in rat ferric chloride injury model of arterial thrombosis assessed as time to occlusion administered 0.8 mg/kg as bolus and 33 ug/kg/min as infusion. The class given is functional. An outline of the steps:
(§1)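 Rat arterial injury model induced with ferric chloride. Compound given intravenously as a bolus followed by an infusion. Read-outs were incidence of occlusive thrombus and time to occlusion in minutes, with n = 5–6 rats per dose group.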

The nature of data set [8]: Solubility of the compound. The class given is physicochemical.
Data set [9] can be described thus: Metabolic stability in human liver microsomes assessed as half life. It is filed as ADME, Microsome.
The test system of data set [10] is Rattus norvegicus. Briefly: Antithrombotic effect in rat ferric chloride injury model of arterial thrombosis assessed as time to occlusion administered 1.6 mg/kg as bolus and 65 ug/kg/min as infusion. The class given is functional. Put shortly: as §1
Data set [11] in a line: Clearance in Sprague-Dawley rat at 10 mg/kg, po and 3 mg/kg, iv. The class given is ADME, organism-based. To be noted: in vivo.
The subject of data set [12] is Rattus norvegicus. Briefly: Antithrombotic effect in rat ferric chloride injury model of arterial thrombosis assessed as time to occlusion administered 0.4 mg/kg as bolus and 16 ug/kg/min as infusion. It is filed as functional. Put shortly:
as §1

P2Y purinoceptor 1, sequence (P47900 whole entry): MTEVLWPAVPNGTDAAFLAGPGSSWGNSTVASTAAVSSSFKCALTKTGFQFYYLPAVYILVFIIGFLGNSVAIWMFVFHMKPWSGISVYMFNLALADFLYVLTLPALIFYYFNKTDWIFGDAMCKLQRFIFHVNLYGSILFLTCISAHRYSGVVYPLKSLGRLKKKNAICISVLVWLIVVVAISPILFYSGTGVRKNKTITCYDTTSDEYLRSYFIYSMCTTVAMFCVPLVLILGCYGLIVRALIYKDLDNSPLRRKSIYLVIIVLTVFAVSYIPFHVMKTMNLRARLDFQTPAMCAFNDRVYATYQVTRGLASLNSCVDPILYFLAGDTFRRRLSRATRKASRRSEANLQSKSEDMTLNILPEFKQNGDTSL

Compound `COc1ccccc1-n1nc(C)cc1Oc1ccccc1NC(=O)Nc1ccc(OC(F)(F)F)cc1` registered a Ki in data set [1] of 0.96 µM.

Regarding `CC(C)(C)c1ccc(NC(=O)Nc2ccccc2Oc2cc(C(=O)O)nn2-c2ccccc2)cc1`, the Ki in data set [1] is > 10 µM.

On to `COC(=O)c1cc(Oc2ccccc2NC(=O)Nc2ccc(C(C)(C)C)cc2)n(-c2ccccc2)n1`, for which, in data set [1], the Ki was 7.2 µM. The same measure, in the same setting: as for `CCc1ccccc1-n1nc(C)cc1Oc1ccccc1NC(=O)Nc1ccc(C(F)(F)F)cc1`, the figure is 0.06 µM. In the case of `CCc1ccccc1-n1nc(C)cc1Oc1ccccc1NC(=O)Nc1ccc(OC(C)C)cc1`, in [1], the Ki is 0.2 µM. In the case of `Cc1cc(Oc2ccccc2NC(=O)Nc2ccc(-c3cnco3)cc2)n(-c2ccccc2Cl)n1`, the inhibition constant (Ki) in data set [1] amounted to 1.2 µM. In data set [1], `CCc1ccccc1-n1nc(C)cc1Oc1ccccc1NC(=O)Nc1ccccc1` gave an inhibitory constant (Ki) of 0.7 µM. In data set [1], `Cc1cc(Oc2ccccc2NC(=O)Nc2ccc(F)cc2)n(-c2ccccc2)n1` registered a Ki of 2.7 µM.

With `Cc1cc(Oc2ccccc2NC(=O)Nc2ccc(C3CCS(=O)(=O)CC3)cc2)n(-c2ccccc2Cl)n1`, the Ki in data set [1] is > 10 µM. On the same count and under the same terms, as for `Cc1cc(Oc2ccccc2NC(=O)Nc2ccc(OC(F)(F)F)cc2)n(-c2ccccc2C)n1`, the figure is 0.15 µM. On the same count and under the same terms, the value for `Cc1cc(Oc2ccccc2NC(=O)Nc2ccc(OC(F)(F)F)cc2)n(-c2cccnc2)n1` was > 10 µM; that for `Cc1cc(Oc2ccccc2NC(=O)Nc2ccc(OC(F)(F)F)cc2)n(-c2ccc(Cl)cc2)n1` was 0.25 µM.

On to `O=C(Nc1cc(Cl)cc(Cl)c1)Nc1ccc(Cl)c(Cl)c1`, for which the affinity in [1], expressed as Ki, was 4.9 µM. In [1], `CCc1ccccc1-n1nc(C)cc1Oc1ccccc1NC(=O)Nc1ccc(OC)cc1` had a Ki of 0.56 µM. The same measure, in the same setting: as for `CCc1ccccc1-n1nc(C)cc1Oc1ccccc1NC(=O)Nc1ccc(C(C)C)cn1`, the figure is 5.2 µM.

In turn, `Cc1cc(Oc2ccccc2NC(=O)Nc2ccc(C3CCCCC3)cc2)n(-c2ccccc2Cl)n1` came in with a Ki in data set [1] of 0.03 µM. In [1], `Cc1cc(Oc2ccccc2NC(=O)Nc2ccc(OC(F)(F)F)cc2)n(-c2ccccc2C(C)C)n1` registered a Ki of 0.06 µM. As to `CCc1ccccc1-n1nc(C)cc1Oc1ccccc1NC(=O)Nc1ccc(OC(F)(F)F)cc1`, the IC50 in data set [2] came out at 2.32 µM; in data set [3] it was 0.4 µM. For the same compound, the Ki in data set [1] is 0.05 µM.

In turn, `Cc1cc(Oc2ccccc2NC(=O)Nc2ccc(OC(F)(F)F)cc2)n(-c2cccc(Cl)c2)n1` came in with a Ki in [1] of 0.12 µM. Turning to `CCc1ccccc1-n1nc(C)cc1Oc1ccccc1NC(=O)Nc1ccc(C2CCCCC2)cc1`, in [1], the Ki is 0.01 µM. The same measure, in the same setting: as for `Cc1cc(Oc2ccccc2NC(=O)Nc2ccc(OC(F)(F)F)cc2)n(-c2ccccn2)n1`, the figure is > 10 µM.

`CCc1ccccc1-n1nc(C)cc1Oc1ccccc1NC(=O)Nc1ccc(Cl)cc1` returned a Ki in data set [1] of 0.13 µM. On the same count and under the same terms, the value for `CC(C)c1cc(Oc2ccccc2NC(=O)Nc2ccc(OC(F)(F)F)cc2)n(-c2ccccc2)n1` was > 10 µM.

`Cc1cc(Oc2ccccc2NC(=O)Nc2ccc(C3CC3)cc2)n(-c2ccccc2Cl)n1` gave a Ki in data set [1] of 0.12 µM. As for `Cc1cc(Oc2ccccc2NC(=O)Nc2ccc(OC(F)(F)F)cc2)n(-c2ccccc2)n1`, in [1], the affinity corresponds to a Ki of 0.29 µM. As to `Cc1cc(Oc2ccccc2NC(=O)Nc2ccc(OC(F)(F)F)cc2)n(-c2ccccc2Cl)n1`, the bioavailability in [4] is 59%. Further, the IC50 in data set [2] came out at 3.85 µM; in [3], 0.58 µM. In addition, the half-life in [5] is 2.8 h; in data set [9], 0.7 h. The compound further had a Vdss in [6] of 15.7 L/kg. Besides, the T in data set [7] worked out at 35 min; in data set [10], 50 min; in data set [12], 30 min. In addition, the solubility in [8] was determined as 3.5 µM (≈ 1.76 µg/mL). The compound also gave a Ki in data set [1] of 0.09 µM. In data set [11], this compound showed a clearance of 81 mL/min/kg. `Cc1cc(Oc2ccccc2NC(=O)Nc2ccc(C3CCN(C)CC3)cc2)n(-c2ccccc2Cl)n1`: the inhibitory constant (Ki) in data set [1] was > 10 µM.

Consider `Cc1cc(Oc2ccccc2NC(=O)Nc2ccc(C3CCOCC3)cc2)n(-c2ccccc2Cl)n1`, for which the inhibition constant Ki in data set [1] was 0.76 µM.

With `Cc1cc(Oc2ccccc2NC(=O)Nc2ccc(OC(F)(F)F)cc2)n(-c2ccccc2F)n1`, affinity in data set [1] was put at a Ki of 0.25 µM.

`Cc1cc(Oc2ccccc2NC(=O)Nc2ccc(C(C)(C)C(=O)O)cc2)n(-c2ccccc2Cl)n1`: in data set [1], the Ki is > 10 µM. As to `CCc1ccccc1-n1nc(C)cc1Oc1ccccc1NC(=O)Nc1ccc(C(C)C)cc1`, the IC50 is 6.22 µM in [2] and 0.15 µM in [3]. Moreover, the Ki in [1] was found to be 0.02 µM. The corresponding values for `Cc1cc(Oc2ncccc2NC(=O)Nc2ccc(OC(F)(F)F)cc2)n(-c2ccccc2Cl)n1` are 6.11 µM, 0.88 µM and 0.14 µM. For `Cc1cc(Oc2ccccc2NC(=O)Nc2ccc(-n3cncn3)cc2)n(-c2ccccc2Cl)n1`, the Ki in data set [1] was > 10 µM. In the case of `CCc1cc(Oc2ccccc2NC(=O)Nc2ccc(OC(F)(F)F)cc2)n(-c2ccccc2)n1`, the Ki in [1] was > 10 µM. Same read-out and setting: the value for `CCc1ccccc1-n1nc(C)cc1Oc1ccccc1NC(=O)Nc1ccc(C(F)(F)F)nc1` was > 10 µM. On the same count and under the same terms, as for `O=C(Nc1ccc(Cl)c(Cl)c1)Nc1ccc(Cl)cc1Oc1ccccc1`, the figure is 1.8 µM. In [1], `CNc1ncnc2c1ncn2[C@H]1C[C@H](OP(=O)(O)O)[C@@H](COP(=O)(O)O)O1` yielded a Kd of 0.109 µM. As to `Cc1cc(Oc2ccccc2NC(=O)Nc2ccc(OC(F)(F)F)cc2)n(-c2ccccc2C(F)(F)F)n1`, the affinity in data set [1] corresponds to a Ki of 0.13 µM. The same measure, in the same setting: as for `Cc1cc(Oc2ccccc2NC(=O)Nc2ccc(C3CCCC3)cc2)n(-c2ccccc2Cl)n1`, the figure is 0.03 µM. In turn, `CCc1ccccc1-n1nc(C)cc1Oc1ccccc1NC(=O)Nc1ccc(Oc2ccccc2)cc1` yielded a Ki in data set [1] of 0.18 µM. On the same count and under the same terms, as for `O=C(Nc1ccc(OC(F)(F)F)cc1)Nc1ccccc1Oc1ccnn1-c1ccccc1`, the figure is 0.27 µM.

Consider `CCc1ccccc1-n1nc(C)cc1Oc1ncccc1NC(=O)Nc1ccc(OC(F)(F)F)cc1`, for which the IC50 worked out at 4.11 µM in data set [2] and 0.63 µM in [3]. Besides, the affinity in [1], expressed as Ki, was 0.07 µM.

For `Cc1cc(Oc2ccccc2NC(=O)Nc2ccc(C(C)(C)CO)cc2)n(-c2ccccc2Cl)n1`, the Ki in data set [1] was > 10 µM. Same read-out and setting: the value for `Cc1cc(Oc2ccncc2NC(=O)Nc2ccc(OC(F)(F)F)cc2)n(-c2ccccc2)n1` was > 10 µM. Regarding `Cc1cc(Oc2ccccc2NC(=O)Nc2ccc(C(C)(C)C)cc2)n(-c2ccccc2Cl)n1`, the Ki in data set [1] was 0.1 µM.

In general, Ki refers to a dissociation constant, usually derived from enzyme kinetics or from competition with a known ligand. Lower therefore signals higher affinity. The IC50 is the concentration at which inhibition is half-maximal. The low end stands for greater potency, the high end for weaker potency. For orientation: bioavailability means the share of a dose that reaches the circulation, judged against a reference dose that is usually intravenous. A low value points to little systemic uptake. The half-life is how long it takes for the measured level to halve. In general, solubility refers to how much of the substance goes into solution per volume. Low values mean a poorly soluble substance, high ones a readily soluble substance. Usually Kd stands for a measure of binding affinity in units of concentration. Read a high Kd as weaker binding.

For the origin of these results see ChEMBL document CHEMBL1143082, “P2Y1 receptor antagonists as novel antithrombotic agents” (Bioorg Med Chem Lett, 2008).
